What was measured:
Pseudomonas aeruginosa [1] = experiment: Synergistic antibacterial activity against wild type Pseudomonas aeruginosa PAO1 assessed as fractional inhibitory concentration index in presence of minocycline incubated for 18 hrs by broth microdilution method; format: functional
Method in brief: (§1)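 Checkerboard titration of the adjuvant against the antibiotic, run under the CLSI microdilution conditions (MHB, 5 × 10^5 CFU/mL, 18 h, 37 °C). Each agent's FIC is its MIC in combination divided by its MIC alone; FICI is the sum of the two FICs. FICI ≤0.5 was read as synergy, >0.5–4.0 as no interaction, and >4.0 as antagonism.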

Enterobacter cloacae = experiment: Synergistic antibacterial activity against Enterobacter cloacae 117029 assessed as fractional inhibitory concentration index in presence of minocycline incubated for 18 hrs by broth dilution method; format: functional; method in brief: as §1
Pseudomonas aeruginosa [2] = experiment: Antimicrobial activity against MDR/XDR Pseudomonas aeruginosa isolate PA259-96918 harboring GyrA Thr83Ile mutant incubated for 18 hrs by broth microdilution method; format: functional; details: isolate PA259-96918, 18 h
Method in brief: (§2)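 Broth microdilution per CLSI: overnight cultures set to 0.5 McFarland in saline, diluted 1:50 in Mueller-Hinton broth to a final 5 × 10^5 CFU/mL, added to 2-fold serial dilutions, incubated 18 h at 37 °C; MIC is the lowest concentration without visible turbidity, confirmed at 590 nm.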

[3] = Retention time of the compound by HPLC analysis; format: physicochemical
Klebsiella pneumoniae [4] = experiment: Antimicrobial activity against Klebsiella pneumoniae 116381 incubated for 18 hrs by broth dilution method; format: functional; details: Klebsiella pneumoniae, 116381, 18 h
Method in brief: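 CLSI broth microdilution. Overnight cultures were adjusted to 0.5 McFarland in saline, diluted 1:50 in Mueller-Hinton broth, and inoculated at a final 5 × 10^5 CFU/mL. Compounds were tested as 2-fold serial dilutions and incubated 18 h at 37 °C. MIC was the lowest concentration with no visible turbidity, confirmed by absorbance at 590 nm.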

Pseudomonas aeruginosa [5] = experiment: Synergistic antibacterial activity against wild type Pseudomonas aeruginosa PAO1 assessed as fractional inhibitory concentration index in presence of rifampicin incubated for 18 hrs by broth microdilution method; format: functional
Method in brief: (§3)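 Checkerboard synergy assay. Antibiotic and adjuvant in twofold dilutions in Mueller-Hinton broth. Inoculum 5 × 10^5 CFU/mL from a 0.5 McFarland suspension, 18 h at 37 °C, MIC read by turbidity and confirmed at 590 nm. FIC = MIC in combination / MIC alone for each agent, FICI = sum. Interpreted as ≤0.5 synergy, 0.5–4 no interaction, >4 antagonism.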

Pseudomonas aeruginosa [6] = experiment: Synergistic antibacterial activity against MDR/XDR Pseudomonas aeruginosa isolate PA264-104354 harboring T83I mutant assessed as fractional inhibitory concentration index in presence of rifampicin incubated for 18 hrs by broth microdilution method; format: functional; method in brief: as §3
Klebsiella pneumoniae [7] = experiment: Synergistic antibacterial activity against Klebsiella pneumoniae 116381 assessed as fractional inhibitory concentration index in presence of rifampicin incubated for 18 hrs by broth dilution method; format: functional; method in brief: as §1
Pseudomonas aeruginosa [8] = experiment: Synergistic antibacterial activity against MDR/XDR Pseudomonas aeruginosa isolate PA259-96918 harboring GyrAT83I mutant assessed as fractional inhibitory concentration index in presence of minocycline incubated for 18 hrs by broth microdilution method; format: functional; method in brief: as §3
Pseudomonas aeruginosa [9] = experiment: Antimicrobial activity against wild type Pseudomonas aeruginosa PAO1 incubated for 18 hrs by broth microdilution method; format: functional; details: PAO1, 18 h; method in brief: as §2
Pseudomonas aeruginosa [10] = experiment: Synergistic antibacterial activity against MDR/XDR Pseudomonas aeruginosa isolate PA259-96918 harboring T83I mutant assessed as fractional inhibitory concentration index in presence of rifampicin incubated for 18 hrs by broth microdilution method; format: functional; method in brief: as §3
Pseudomonas aeruginosa [11] = experiment: Synergistic antibacterial activity against MDR/XDR Pseudomonas aeruginosa isolate 100036 harboring GyrA T83I mutant assessed as fractional inhibitory concentration index in presence of moxifloxacin incubated for 18 hrs by broth microdilution method; format: functional; method in brief: as §3
Pseudomonas aeruginosa [12] = experiment: Synergistic antibacterial activity against MDR/XDR Pseudomonas aeruginosa isolate PA260-97103 harboring GyrA T83I mutant assessed as fractional inhibitory concentration index in presence of moxifloxacin incubated for 18 hrs by broth microdilution method; format: functional; method in brief: as §3
Pseudomonas aeruginosa [13] = experiment: Antimicrobial activity against MDR/XDR Pseudomonas aeruginosa isolate PA262-101856 harboring GyrA Thr83Ile mutant incubated for 18 hrs by broth microdilution method; format: functional; details: isolate PA262-101856, 18 h; method in brief: as §2
Pseudomonas aeruginosa [14] = experiment: Synergistic antibacterial activity against MDR/XDR Pseudomonas aeruginosa isolate 101243 devoid of GyrA T83I mutant assessed as fractional inhibitory concentration index in presence of rifampicin incubated for 18 hrs by broth microdilution method; format: functional; method in brief: as §3
Pseudomonas aeruginosa [15] = experiment: Synergistic antibacterial activity against MDR/XDR Pseudomonas aeruginosa isolate PA262-101856 harboring GyrA T83I mutant assessed as fractional inhibitory concentration index in presence of ciprofloxacin incubated for 18 hrs by broth microdilution method; format: functional; method in brief: as §3
Pseudomonas aeruginosa [16] = experiment: Antimicrobial activity against MDR/XDR Pseudomonas aeruginosa isolate PA260-97103 harboring GyrA Thr83Ile mutant incubated for 18 hrs by broth microdilution method; format: functional; details: isolate PA260-97103, 18 h; method in brief: as §2
Pseudomonas aeruginosa [17] = experiment: Synergistic antibacterial activity against MDR/XDR Pseudomonas aeruginosa isolate 100036 harboring T83I mutant assessed as fractional inhibitory concentration index in presence of rifampicin incubated for 18 hrs by broth microdilution method; format: functional; method in brief: as §3
Pseudomonas aeruginosa [18] = experiment: Synergistic antibacterial activity against MDR/XDR Pseudomonas aeruginosa isolate 100036 harboring GyrA T83I mutant assessed as fractional inhibitory concentration index in presence of minocycline incubated for 18 hrs by broth microdilution method; format: functional; method in brief: as §3
Pseudomonas aeruginosa [19] = experiment: Synergistic antibacterial activity against MDR/XDR Pseudomonas aeruginosa isolate PA260-97103 harboring GyrA T83I mutant assessed as fractional inhibitory concentration index in presence of rifampicin incubated for 18 hrs by broth microdilution method; format: functional; method in brief: as §3
Pseudomonas aeruginosa [20] = experiment: Synergistic antibacterial activity against MDR/XDR Pseudomonas aeruginosa isolate PA262-101856 harboring GyrA T83I mutant assessed as fractional inhibitory concentration index in presence of rifampicin incubated for 18 hrs by broth microdilution method; format: functional; method in brief: as §3
Pseudomonas aeruginosa [21] = experiment: Synergistic antibacterial activity against MDR/XDR Pseudomonas aeruginosa isolate 91433 devoid of GyrA T83I mutant assessed as fractional inhibitory concentration index in presence of rifampicin incubated for 18 hrs by broth microdilution method; format: functional; method in brief: as §3
Pseudomonas aeruginosa [22] = experiment: Antimicrobial activity against MDR/XDR Pseudomonas aeruginosa isolate 100036 harboring GyrA Thr83Ile mutant incubated for 18 hrs by broth microdilution method; format: functional; details: isolate 100036, 18 h; method in brief: as §2
Pseudomonas aeruginosa [23] = experiment: Antimicrobial activity against MDR/XDR Pseudomonas aeruginosa isolate 91433 devoid of GyrA Thr83Ile mutant incubated for 18 hrs by broth microdilution method; format: functional; details: isolate 91433, 18 h; method in brief: as §2
Pseudomonas aeruginosa [24] = experiment: Synergistic antibacterial activity against MDR/XDR Pseudomonas aeruginosa isolate PA262-101856 harboring GyrA T83I mutant assessed as fractional inhibitory concentration index in presence of minocycline incubated for 18 hrs by broth microdilution method; format: functional; method in brief: as §3
Pseudomonas aeruginosa [25] = experiment: Synergistic antibacterial activity against MDR/XDR Pseudomonas aeruginosa isolate 101885 harboring T83I mutant assessed as fractional inhibitory concentration index in presence of rifampicin incubated for 18 hrs by broth microdilution method; format: functional; method in brief: as §3
Pseudomonas aeruginosa [26] = experiment: Antimicrobial activity against MDR/XDR Pseudomonas aeruginosa isolate 101243 devoid of GyrA Thr83Ile mutant incubated for 18 hrs by broth microdilution method; format: functional; details: isolate 101243, 18 h; method in brief: as §2

Compound	fractional inhibitory concentration index (FICI) (Pseudomonas aeruginosa [1])	fractional inhibitory concentration index (FICI) (Enterobacter cloacae)	MIC (Pseudomonas aeruginosa [2])	Retention_time [3]	MIC (Klebsiella pneumoniae [4])	fractional inhibitory concentration index (FICI) (Pseudomonas aeruginosa [5])	fractional inhibitory concentration index (FICI) (Pseudomonas aeruginosa [6])	fractional inhibitory concentration index (FICI) (Klebsiella pneumoniae [7])	fractional inhibitory concentration index (FICI) (Pseudomonas aeruginosa [8])	MIC (Pseudomonas aeruginosa [9])	fractional inhibitory concentration index (FICI) (Pseudomonas aeruginosa [10])	fractional inhibitory concentration index (FICI) (Pseudomonas aeruginosa [11])	fractional inhibitory concentration index (FICI) (Pseudomonas aeruginosa [12])	MIC (Pseudomonas aeruginosa [13])	fractional inhibitory concentration index (FICI) (Pseudomonas aeruginosa [14])	fractional inhibitory concentration index (FICI) (Pseudomonas aeruginosa [15])	MIC (Pseudomonas aeruginosa [16])	fractional inhibitory concentration index (FICI) (Pseudomonas aeruginosa [17])	fractional inhibitory concentration index (FICI) (Pseudomonas aeruginosa [18])	fractional inhibitory concentration index (FICI) (Pseudomonas aeruginosa [19])	also measured
Cl.Cl.Cl.Cl.Cl.NC[C@H]1O[C@H](O[C@H]2[C@H](OCCCCCCCCCCCCN3CCN(c4cc5c(cc4F)c(=O)c(C(=O)O)cn5C4CC4)CC3)[C@@H](O)[C@H](N)C[C@@H]2N)[C@H](N)C[C@@H]1O	0.047	0.125	> 128 µg/mL	14.945 min	> 128 µg/mL	0.047	0.039	<=0.039	0.031 - 0.063	64 µg/mL	0.008 - 0.016	–	–	–	–	–	–	–	–	–	–
COc1c(N2C[C@@H]3CCCN(CCCCCCCCCCCCO[C@@H]4[C@@H](O)[C@H](N)C[C@H](N)[C@H]4O[C@H]4O[C@H](CN)[C@@H](O)C[C@H]4N)[C@@H]3C2)c(F)cc2c(=O)c(C(=O)O)cn(C3CC3)c12.Cl.Cl.Cl.Cl.Cl	0.38	0.19	> 256 µg/mL	14.585 min	> 256 µg/mL	0.07	0.02	0.002 - 0.006	0.03 - 0.04	32 µg/mL	0.004 - 0.01	0.08	0.13	> 256 µg/mL	0.13	0.25 - 0.28	32 µg/mL	0.01	0.06	0.06	fractional inhibitory concentration index (FICI) (Pseudomonas aeruginosa [20]): 0.008 - 0.02; fractional inhibitory concentration index (FICI) (Pseudomonas aeruginosa [21]): 0.16; MIC (Pseudomonas aeruginosa [22]): 128 µg/mL; MIC (Pseudomonas aeruginosa [23]): 32 µg/mL; fractional inhibitory concentration index (FICI) (Pseudomonas aeruginosa [24]): 0.03 - 0.05; fractional inhibitory concentration index (FICI) (Pseudomonas aeruginosa [25]): 0.05; MIC (Pseudomonas aeruginosa [26]): 64 µg/mL
Cl.Cl.Cl.Cl.Cl.Cl.NC[C@H]1O[C@H](O[C@H]2[C@H](OCCCCCCCCCCN3CCN(Cc4cccc5ccccc45)CC3)[C@@H](O)[C@H](N)C[C@@H]2N)[C@H](N)C[C@@H]1O	0.09	–	> 512 µg/mL	12.917 min	–	0.02	–	–	0.016 - 0.031	256 µg/mL	0.004 - 0.006	0.063 - 0.07	0.08	512 µg/mL	0.05	0.13	32 µg/mL	0.004 - 0.012	0.031 - 0.033	0.05	fractional inhibitory concentration index (FICI) (Pseudomonas aeruginosa [20]): 0.02; fractional inhibitory concentration index (FICI) (Pseudomonas aeruginosa [21]): 0.5; MIC (Pseudomonas aeruginosa [22]): > 512 µg/mL; MIC (Pseudomonas aeruginosa [23]): 32 µg/mL; fractional inhibitory concentration index (FICI) (Pseudomonas aeruginosa [24]): 0.04; fractional inhibitory concentration index (FICI) (Pseudomonas aeruginosa [25]): 0.02; MIC (Pseudomonas aeruginosa [26]): 512 µg/mL

— ChEMBL document CHEMBL4354800, “Amphiphilic nebramine-based hybrids Rescue legacy antibiotics from intrinsic resistance in multidrug-resistant Gram-negative bacilli” (Eur J Med Chem, 2019)
